Source: ChEMBL document CHEMBL1150669, “Isolation and characterization of novel oligosaccharides related to Ziracin” (2002)

What was measured:
Type in all cases: functional
Staphylococcus aureus [1] = test: Antimicrobial activity against Staphylococcus aureus at 20 ug/8 mm disk at pH 7 by agar diffusion method
Outline: (§1)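 Agar disk diffusion against S. aureus. Samples dissolved at 1 mg/mL in CH2Cl2/MeOH (95:5 v/v), plus a 10-fold dilution in the same vehicle; 20 µL of each applied to 8 mm paper disks and air-dried 30 min. Disks placed on S. aureus-seeded agar at pH 7 and pH 8, incubated overnight at 35 °C. Read-out: inhibition zone diameter (mm).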

Staphylococcus aureus [2] = test: Antimicrobial activity against Staphylococcus aureus at 20 ug/8 mm disk at pH 8 by agar diffusion method; outline: as §1
Staphylococcus aureus [3] = test: Antimicrobial activity against Staphylococcus aureus at 2 ug/8 mm disk at pH 7 by agar diffusion method; outline: as §1
Staphylococcus aureus [4] = test: Antimicrobial activity against Staphylococcus aureus at 2 ug/8 mm disk at pH 8 by agar diffusion method; outline: as §1

| Structure (SMILES) | inhibition zone (IZ) (Staphylococcus aureus [1]) | inhibition zone (IZ) (Staphylococcus aureus [2]) | inhibition zone (IZ) (Staphylococcus aureus [3]) | inhibition zone (IZ) (Staphylococcus aureus [4]) |
| --- | --- | --- | --- | --- |
| COC[C@H]1O[C@@H](O[C@@H]2OC[C@@H]3O[C@@]4(OC[C@@H](OC(=O)c5c(C)cc(O)cc5O)[C@H](OC=O)[C@H]4O)O[C@H]3[C@H]2O)[C@@H](OC)[C@@H](O)[C@@H]1O[C@@H]1O[C@H](C)[C@H](OC)[C@H](O[C@@H]2O[C@H](C)[C@H]3O[C@]4(C[C@@H](O)[C@H](O[C@H]5C[C@@H](O[C@H]6C[C@](C)([N+](=O)[O-])[C@@H](OC)[C@H](C)O6)[C@H](OC(=O)c6c(C)c(Cl)c(O)c(Cl)c6OC)[C@@H](C)O5)[C@@H](C)O4)O[C@]3(C)[C@@H]2O)[C@H]1O | 21 mm | 18 mm | 17 mm | 15 mm |
| COC[C@H]1O[C@@H](O[C@@H]2OC[C@@H]3O[C@@]4(OC[C@@H](OC(=O)c5c(C)cc(O)cc5O)[C@@H]5OCO[C@H]54)O[C@H]3[C@H]2O)[C@@H](OC)[C@@H](O)[C@@H]1O[C@@H]1O[C@H](C)[C@H](OC)[C@H](O[C@@H]2O[C@H](C)[C@H]3O[C@]4(C[C@@H](O)[C@H](O[C@H]5C[C@@H](O[C@H]6C[C@](C)([N+](=O)[O-])[C@@H](OC)[C@H](C)O6)[C@H](OC(=O)c6c(C)cc(O)c(Cl)c6OC)[C@@H](C)O5)[C@@H](C)O4)O[C@]3(C)[C@@H]2O)[C@H]1O | 20 mm | 17 mm | 17 mm | 16 mm |
| COC[C@H]1O[C@@H](O[C@@H]2OC[C@@H]3O[C@@]4(OC[C@@H](OC(=O)c5c(C)cc(O)cc5O)[C@@H]5OCO[C@H]54)O[C@H]3[C@H]2O)[C@@H](OC)[C@@H](O)[C@@H]1O[C@@H]1O[C@H](C)[C@H](OC)[C@H](O[C@@H]2O[C@H](C)[C@H]3O[C@]4(C[C@@H](O)[C@H](O[C@H]5C[C@@H](O[C@H]6C[C@](C)([N+](=O)[O-])[C@@H](O)[C@H](C)O6)[C@H](OC(=O)c6c(C)c(Cl)c(O)c(Cl)c6OC)[C@@H](C)O5)[C@@H](C)O4)O[C@]3(C)[C@@H]2O)[C@H]1O | 23 mm | 20 mm | 20 mm | 18 mm |
| COC[C@H]1O[C@@H](O[C@@H]2OC[C@@H]3O[C@@]4(OC[C@@H](OC(=O)c5c(C)cc(O)cc5O)[C@@H]5OCO[C@H]54)O[C@H]3[C@H]2O)[C@@H](OC)[C@@H](O)[C@@H]1O | 10 mm | 8 mm | 8 mm | 8 mm |
| COC[C@H]1O[C@@H](O[C@@H]2OC[C@@H]3O[C@@]4(OC[C@@H](OC(=O)c5c(C)cc(O)cc5O)[C@@H]5OCO[C@H]54)O[C@H]3[C@H]2O)[C@@H](OC)[C@@H](O)[C@@H]1O[C@@H]1O[C@H](C)[C@H](OC)[C@H](O[C@@H]2O[C@H](C)[C@H]3O[C@]4(C[C@@H](O)[C@H](O[C@H]5C[C@@H](O[C@H]6C[C@](C)([N+](=O)[O-])[C@@H](OC)[C@H](C)O6)[C@H](OC(=O)c6c(C)cc(O)c(Cl)c6O)[C@@H](C)O5)[C@@H](C)O4)O[C@]3(C)[C@@H]2O)[C@H]1O | 22 mm | 18 mm | 17 mm | 16 mm |
| COC[C@H]1O[C@@H](O[C@@H]2OC[C@@H]3O[C@@]4(OC[C@@H](OC(=O)c5c(C)cc(O)cc5O)[C@@H]5OCO[C@H]54)O[C@H]3[C@H]2O)[C@@H](OC)[C@@H](O)[C@@H]1O[C@@H]1O[C@H](C)[C@H](OC)[C@H](O[C@@H]2O[C@H](C)[C@H]3O[C@]4(C[C@@H](O)[C@H](O[C@H]5C[C@@H](O[C@H]6C[C@](C)([N+](=O)[O-])[C@@H](OC)[C@H](C)O6)[C@H](OC(=O)c6c(C)c(Cl)c(O)c(Cl)c6OC)[C@@H](C)O5)[C@@H](C)O4)O[C@]3(C)[C@@H]2O)[C@H]1O [EVERNIMICIN] | 26 mm | 21 mm | 23 mm | 19 mm |
